Reference: the array DNA melting data of Ke et al. (doi:10.1101/2024.01.08.574731)

Key:
[1] = melting temperature; fluorescence melt of hairpins on a sequencing array, two-state fit, raised by 9.35 °C to match UV melts; settings: sodium 0.088 M
Procedure, shortened: (§1)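 Two-state fits, bootstrapped, provided melting temperature and folding enthalpy from Cy3 fluorescence normalised to pre-quench Cy3 and to control constructs. Library hairpins with annealed Cy3 and quencher oligos were imaged on a sequenced MiSeq flow cell in 50 mM Na-HEPES pH 8.0, 25 mM NaCl, at 2.5 °C intervals up to 60 °C. Four replicates were combined with inverse-variance weighting. A 9.35 °C upward shift was applied to fitted temperatures to match UV melts.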

[2] = folding enthalpy; higher = less favourable; fluorescence melt of hairpins on a sequencing array, two-state fit; settings: sodium 0.088 M
Procedure, shortened: as §1

| Sequence | Tm [1] | folding enthalpy [2] |
| --- | --- | --- |
| GGCGCCGAAAGGCTAGCC ((((((....)))..))) | 61.7 °C | -21.6 kcal/mol |
| GGCGCCGAAAGGCTGCC ((((((....))).))) | 67.1 °C | -19.4 kcal/mol |
| GGCGCCGCGAAAGCGGCC (((..(((....)))))) | 49.1 °C | -5.39 kcal/mol |
| GGCGCCTCGAAAGAGGCC (((..(((....)))))) | 50.5 °C | -8.15 kcal/mol |
| GGCGCTGCGAAAGCAGCC (((..(((....)))))) | 58.1 °C | -6.28 kcal/mol |
| GGCGCTGGAAACGGCGTC (.(((.(....).))).) | 54.3 °C | -28 kcal/mol |
| GGCGGACGAAAGTCGCC (((.(((....)))))) | 68.5 °C | -28.2 kcal/mol |
| GGCGGAGGAAACCCCGCC (((((.(....).))))) | 64.5 °C | -33.4 kcal/mol |
| GGCGGCGAAAGCCATGCC ((((((....)))..))) | 59.8 °C | -16.5 kcal/mol |
| GGCGGCGAAAGCCTAGCC ((((((....)))..))) | 60.8 °C | -21.3 kcal/mol |
| GGCGGCGCGAAAGCGGCC (((..(((....)))))) | 59.5 °C | -9.35 kcal/mol |
| GGCGGGCCGAAAGGCGCC (((..(((....)))))) | 62.3 °C | -13.2 kcal/mol |
| GGCGGGGGAAACCCCGTC (.(((((....))))).) | 65.1 °C | -22.7 kcal/mol |
| GGCGGGGGAAACCCTGCC (((.(((....))).))) | 65.2 °C | -27 kcal/mol |
| GGCGGTCGAAAGACGGCC (((.(((....))).))) | 68.2 °C | -34.5 kcal/mol |
| GGCGGTGGAAACACCGTC (.(((((....))))).) | 65.8 °C | -23.9 kcal/mol |
| GGCGTACCGAAAGGTGCC (((..(((....)))))) | 54.7 °C | -33.2 kcal/mol |
| GGCGTATCGAAAGATGCC (((..(((....)))))) | 47.9 °C | -22.5 kcal/mol |
| GGCGTCCCGAAAGGGGCC (((..(((....)))))) | 50.4 °C | -14.3 kcal/mol |
| GGCGTCGAAAGACCCGCC ((((((....)))..))) | 55.3 °C | -17.5 kcal/mol |
| GGCGTCGAAAGACTGCC ((((((....))).))) | 57 °C | -36.4 kcal/mol |
| GGCGTGACGAAAGTCGCC (((..(((....)))))) | 57.5 °C | -21.1 kcal/mol |
| GGCGTGGGAAACCACACC ((.((((....)))).)) | 50.5 °C | -35.3 kcal/mol |

| Sequence | Tm [1] | folding enthalpy [2] |
| --- | --- | --- |
| GGCGTTGGAAACAACACC ((.((((....)))).)) | 46.7 °C | -33.6 kcal/mol |
| GGCGTTGGAAACAACGTC (.(((((....))))).) | 57.8 °C | -25.4 kcal/mol |
| GGCGTTGGAAACAGCGTC (.((.((....)).)).) | 44.6 °C | -21.9 kcal/mol |
| GGCTAAACGAAAGTTGCC (((..(((....)))))) | 47.6 °C | -22.5 kcal/mol |
| GGCTAACCGAAAGGTGCC (((..(((....)))))) | 53.6 °C | -22.4 kcal/mol |
| GGCTAACGAAAGTTCGCC (((.(((....))).))) | 52.9 °C | -44.2 kcal/mol |
| GGCTAACGAAAGTTGGCC (((.(((....))).))) | 60.1 °C | -44.2 kcal/mol |
| GGCTAACGAAAGTTTGCC (((.(((....))).))) | 54.7 °C | -61 kcal/mol |
| GGCTACGAAAGTAACGCC ((((((....)))..))) | 46.1 °C | -22.8 kcal/mol |
| GGCTACGAAAGTACAGCC ((((((....)))..))) | 48 °C | -26.9 kcal/mol |
| GGCTACGAAAGTATGGCC ((((((....)))..))) | 47.3 °C | -25.7 kcal/mol |
| GGCTACGGAAACGTGGTC (.(.(((....))).).) | 42 °C | -27.8 kcal/mol |
| GGCTATCGAAAGATTGCC (((.(((....))).))) | 55.7 °C | -41.3 kcal/mol |
| GGCTATGGAAACACAGCC ((((.((....)).)))) | 43.2 °C | -29.9 kcal/mol |
| GGCTCAACGAAAGTTGCC (((..(((....)))))) | 38.2 °C | -13.7 kcal/mol |
| GGCTCAGAAATGAGCC ((((((....)))))) | 67 °C | -38.9 kcal/mol |
| GGCTCCCGAAAGGGTGCC (((.(((....))).))) | 67.6 °C | -40 kcal/mol |
| GGCTCCGAAAGGAAAGCC ((((((....)))..))) | 54.3 °C | -30.1 kcal/mol |
| GGCTCCGAAAGGAATGCC ((((((....)))..))) | 51.3 °C | -26.9 kcal/mol |
| GGCTCCGAAAGGACGGCC ((((((....)))..))) | 51.2 °C | -20.8 kcal/mol |
| GGCTCCGAAAGGAGCGCC ((((((....)))..))) | 68.6 °C | -6.52 kcal/mol |
| GGCTCCGAAAGGAGGGCC ((((((....)))..))) | 52.5 °C | -15.8 kcal/mol |
| GGCTCCGGAAACGGAGTC (.(((((....))))).) | 60.8 °C | -30.1 kcal/mol |

| Sequence | Tm [1] | folding enthalpy [2] |
| --- | --- | --- |
| GGCTCCGGAAACGGGGTC (.(.(((....))).).) | 49 °C | -25.1 kcal/mol |
| GGCTCCTCGAAAGAGGCC (((..(((....)))))) | 39.5 °C | -14 kcal/mol |
| GGCTCGCGAAAGCGGCC (((.(((....)))))) | 66.5 °C | -19.2 kcal/mol |
| GGCTCGGGAAACTGGGCC (((.(.(....).).))) | 48.9 °C | -36.7 kcal/mol |
| GGCTCTCGAAAGAGCGCC (((.(((....))).))) | 56.4 °C | -34.6 kcal/mol |
| GGCTGAACGAAAGTTGCC (((..(((....)))))) | 46.9 °C | -24.6 kcal/mol |
| GGCTGAGGAAACCCAGCC (((((.(....).))))) | 55 °C | -41.9 kcal/mol |
| GGCTGAGGAAACTCAACC ((.((((....)))).)) | 41.2 °C | -32.5 kcal/mol |
| GGCTGCGAAAGCACGCC ((((((....))).))) | 65.2 °C | -29.6 kcal/mol |
| GGCTGCGAAAGCATGCC ((((((....))).))) | 66.7 °C | -21.6 kcal/mol |
| GGCTGCGAAAGCATTGCC ((((((....)))..))) | 52.8 °C | -19.5 kcal/mol |
| GGCTGCGGAAACGTAGCC ((((.((....)).)))) | 61 °C | -50.1 kcal/mol |
| GGCTGGCGAAAGCCCGCC (((.(((....))).))) | 63 °C | -22.6 kcal/mol |
| GGCTGGGGAAACCCAGTC (.(((((....))))).) | 55.8 °C | -41.6 kcal/mol |
| GGCTGGGGAAACTCAGCC (((((.(....).))))) | 57 °C | -38.7 kcal/mol |
| GGCTGTGGAAACACAGTC (.(((((....))))).) | 54.2 °C | -28.2 kcal/mol |
| GGCTTACGAAAGTAGCC (((.(((....)))))) | 55.5 °C | -34.1 kcal/mol |
| GGCTTACGAAAGTATGCC (((.(((....))).))) | 56.8 °C | -45.2 kcal/mol |
| GGCTTCGAAAGAAACGCC ((((((....)))..))) | 43.8 °C | -26.1 kcal/mol |
| GGCTTCGAAAGAACGCC ((((((....))).))) | 50.9 °C | -22.7 kcal/mol |
| GGCTTCGAAAGAAGGCC ((((((....))).))) | 57.9 °C | -26.8 kcal/mol |
| GGCTTCGGAAACAAAGCC (((((.(....).))))) | 44.2 °C | -28.3 kcal/mol |
